Source: PubChem
Only some compounds are listed: those with a hit (about 3.4% of all), similar ones and a draw of the others.
Arr AP2 block: inhibitors of human beta-arrestin and AP2 interaction; inhibition, % at 10 µM; FITC-arrestin peptide / GST-AP2 beads, flow cytometry; AP2 beta2 appendage carries R879A mutation; actives 0.31% (n = 340,000); AID 504490;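 active = inhibition above a set limit, near 3 SD of compounds lacking own fluorescence, cut at about 54% in these data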;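 also: plate controls were DMSO wells for no effect and 5 µM unlabelled arrestin peptide for full effect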
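System: GST-AP2 R879A glutathione beads; medium: PBS, Tween 20 0.05%, BSA 0.1%; reagent: fluorescein-tagged arrestin peptide at 50 nM final; schedule: pre-incubation 12 min, peptide binding 1 h, room temperature; detection: flow cytometry, FL1 (488/535 nm); read-out: inhibition as reduced fluorescein signal on beads, percent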
PolyA inh: yeast polyadenylation inhibition | S. cerevisiae SKY197-pL101 polyadenylation reporter, beta-gal luminescence; efflux-impaired pdr1/pdr3 knockout yeast; score 100 = 6 SD above DMSO | activity score, % at 12 µM | actives 0.02% (n = 300,000) | AID 1875;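 active = lowest replicate activity score at least 50, where 100 means six control SD above control mean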;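 also: yeast exposed to compound for 9 h at 30 °C; higher score means more reporter readthrough which indicates perturbed polyadenylation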
A3A deaminase: blocks human APOBEC3A ssDNA deamination | inhibition, % at 20 µM | recombinant A3A, FAM/TAMRA ssDNA deamination fluorescence | AID 493011 | actives 0.41% (n = 330,000) | P31941;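 active = at least 40% inhibition at 20 µM here, with at most 30% in a related deaminase screen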;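 also: plate controls were A3A with DMSO for no effect and wells lacking A3A enzyme for full effect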
AHR act: human AHR activation; actives 2.5% (n = 320,000); AHR-responsive luciferase reporter cells, luminescence; P35869; activation, % at 5 µM; AID 2796; in the data active = activation above about 47%;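 also: 0% = vehicle wells and 100% = reference agonist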
APOBEC3G inh: inhibitors of human APOBEC3G DNA deaminase | Q9HC16 | recombinant A3G, ssDNA deamination FAM/TAMRA fluorescence | inhibition, % at 20 µM | actives 0.28% (n = 330,000) | AID 493012;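 active = inhibition of at least 40% at 20 µM, with no more than 30% in the related APOBEC3A deaminase screen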;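 also: plate controls were DMSO wells with A3G for no effect and wells lacking A3G enzyme for full effect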
UCH37 DUB inh: inhibitors of human deubiquitinating enzyme UCH37; purified proteasome/UCH37, Ub-AMC cleavage fluorescence; inhibition, % (concentration not given with the values); Q9Y5K5; AID 588478; actives 0.33% (n = 330,000);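 active = mean inhibition over replicate wells above about 20%, limit read from the data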;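 also: 0% = compound-free wells with enzyme and 100% = wells lacking proteasome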
Target sequence (Q9Y5K5 whole entry, looked up): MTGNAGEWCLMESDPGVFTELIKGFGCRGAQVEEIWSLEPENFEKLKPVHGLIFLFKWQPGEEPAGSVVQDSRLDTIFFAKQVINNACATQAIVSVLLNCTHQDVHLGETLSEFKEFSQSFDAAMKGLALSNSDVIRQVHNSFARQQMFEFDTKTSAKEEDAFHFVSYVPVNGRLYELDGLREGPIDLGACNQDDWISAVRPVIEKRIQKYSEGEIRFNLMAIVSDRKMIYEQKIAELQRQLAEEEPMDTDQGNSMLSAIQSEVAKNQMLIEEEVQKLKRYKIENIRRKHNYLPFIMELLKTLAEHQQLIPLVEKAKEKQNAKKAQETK
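System: Proteasome-associated human UCH37 deubiquitinase; Input: 0.15 nM proteasome in added enzyme buffer; Also added: Ub-AMC substrate from 1 µM stock; Incubation: 30 min compound-proteasome preincubation then 25 min substrate reaction, room temperature; Detection: fluorescence, ex 355 nm, em 460 nm; Read-out: % inhibition of Ub-AMC cleavage fluorescence; Benchmarks: no-proteasome and no-compound wells.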
A3A conf: APOBEC3A (human) deaminase inhibition, confirmed; inhibition, % at 20 µM; AID 493151; shares compounds with A3A deaminase; recombinant A3A, ssDNA deaminase UDG fluorescence assay; actives 63% (n = 1,400);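 active = inhibition reaching a set limit, 80% of the first screen's cutoff, at 20 µM in any replicate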;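 also: plate controls were DMSO wells with A3A for no effect and wells lacking A3A enzyme for full effect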
UDG ctr A3A: UDG inhibition in APOBEC3A counter-screen. shares compounds with A3A deaminase. UDG counterscreen, FAM/TAMRA uracil oligo fluorescence. inhibition, % at 20 µM. 1,000 tested, under 10 active; call rule not given here
Starred values were filed as active, the others as inactive; nt = no result given.

SMILES	Arr AP2 block	PolyA inh	A3A deaminase	AHR act	APOBEC3G inh	UCH37 DUB inh	A3A conf	UDG ctr A3A
C/C(C=NNC(=O)CSc1nc(C)cc(C)n1)=C\c1ccccc1	nt	nt	nt	nt	nt	4	nt	nt
O=C(COC(=O)c1ccccc1Nc1cccc(C(F)(F)F)c1)NCc1ccco1	0	1	42*	-1	23	-8	23*	-2
Cc1ccc(NC(=O)c2cc(S(=O)(=O)N3CCOCC3)ccc2F)c(C)c1	-4	16	-1	6	-6	0	nt	nt
O=C(Nc1ccccc1Cl)c1cc(S(=O)(=O)N2CCCCC2)ccc1N1CCOCC1	8	14	3	2	-2	-1	nt	nt
O=C(N/N=C/c1cccc(OCc2ccccc2)c1)c1cccs1	-4	-13	1	-1	0	nt	nt	nt
O=C1CC(Sc2nnc(-c3ccccc3)o2)C(=O)N1c1ccccc1 (stereo unspecified)	20	-20	-2	-3	5	-2	nt	nt
Cc1ccc(N2C(SCC(=O)O)=NC(=Nc3cccc(C)c3)C23CCCC3)cc1	-2	-4	44*	1	5	2	15*	-2
C=CCn1c(SCc2nc3sc(C(=O)O)c(C)c3c(=O)[nH]2)nnc1-c1ccc(C(C)(C)C)cc1	-12	-8	40*	3	-1	2	30	-1
C[N+]1(C2CCC3CCCC2C3O)CCCC1 (stereo unspecified)	-14	2	59*	0	10	1	74*	0
COc1cc(C(C)=NN2CCOCC2)cc(OC)c1OC	nt	nt	nt	nt	nt	4	nt	nt
Cc1cc(C)cc(-n2c(C)cc(C=NNC(=O)CN(c3c(C)cccc3C)S(C)(=O)=O)c2C)c1	nt	nt	nt	nt	nt	2	nt	nt
C=CCn1c(SCc2nc3ccccc3nc2C)nnc1-c1ccoc1C	4	-29	45*	5	-5	3	-1	3
CCCn1c(SC(C)C(=O)NCC2CCCO2)nc2cc(Cl)ccc2c1=O (stereo unspecified)	52	-10	0	6	-4	1	nt	nt
O=C(NN=Cc1cnc(N2CCCCC2)s1)c1ccc(C(F)(F)F)cc1	nt	nt	nt	nt	nt	-6	nt	nt
Cc1ccc(C(=O)NN=Cc2ccc(-c3ccccc3[N+](=O)[O-])o2)cn1	nt	nt	nt	nt	nt	12	nt	nt
Cc1cc(C=Nn2cnnc2)c(C)n1-c1ccc2c(c1)OCO2	nt	nt	nt	nt	nt	6	nt	nt
O=C(O)CSc1nnc(NC(=O)c2ccc3c(c2)OCO3)s1	2	0	-2	-9	-10	6	nt	nt
C=CCn1cccc(C(=O)Nc2ccc(OC)c(Cl)c2)c1=O	12	4	48*	40	-9	3	-10	6
CCc1ccc(NC(=O)c2ccc(-n3cncn3)c([N+](=O)[O-])c2)cc1	-13	-2	41*	-5	15	6	5	nt
O=C(/C=C/c1ccccc1)c1cc(Br)ccc(=O)c1O	46	0	41*	12	17	-5	40*	nt
CC(=NN1CCN(C2c3ccccc3-c3ccccc32)CC1)c1cccnc1	nt	nt	nt	nt	nt	5	nt	nt
CCN1C(=NCc2ccc(OC)cc2)N[C@@H](c2ccccc2)[C@H](C(=O)OC)[C@H]1C	-2	nt	41*	-2	8	-2	56*	-2
COc1ccc(C(=O)Nc2ccc3c(c2)C(=O)c2ccccc2C3=O)cc1OC	41	-4	66*	1	7	3	12	nt
Cc1cccc(NC(=O)CSCC(=O)Nc2cc(S(=O)(=O)N3CCOCC3)ccc2N2CCCC2)c1	3	5	96*	1	-8	1	3	-3
CN(Cc1ccccc1)C1=CC(=[N+]2CCCC2)CC(C)(C)C1	-6	-3	57*	-7	19	9	70*	-2
